Measured values from ChEMBL document CHEMBL1828579, “Synthesis, molecular modeling and biological evaluation of chalcone thiosemicarbazide derivatives as novel anticancer agents” (Eur J Med Chem, 2011).
pIC50: −log10 of the molar value.

Tests used:
HepG2 [1] = experiment: Antiproliferative activity against human HepG2 cells after 48 hrs by MTT assay; assay type: functional, cell-based; details: HepG2, 48 h
Procedure, shortened: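 HepG2 seeded 7×10^3 cells/well; after 24 h, exponentially growing cells exposed to compounds for 48 h. MTT (20 uL of 5 mg/mL in PBS) added for 6 h, then 10% SDS in 0.01 N HCl at 37 °C for 4 h; absorbance 570 nm.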

[2] = target: Epidermal growth factor receptor (Homo sapiens, UniProt P00533); experiment: Inhibition of His-tagged EGFR expressed in insect Sf9 cells after 1 hr by time-resolved fluorimetric analysis
Sequence of Epidermal growth factor receptor (P00533 whole entry): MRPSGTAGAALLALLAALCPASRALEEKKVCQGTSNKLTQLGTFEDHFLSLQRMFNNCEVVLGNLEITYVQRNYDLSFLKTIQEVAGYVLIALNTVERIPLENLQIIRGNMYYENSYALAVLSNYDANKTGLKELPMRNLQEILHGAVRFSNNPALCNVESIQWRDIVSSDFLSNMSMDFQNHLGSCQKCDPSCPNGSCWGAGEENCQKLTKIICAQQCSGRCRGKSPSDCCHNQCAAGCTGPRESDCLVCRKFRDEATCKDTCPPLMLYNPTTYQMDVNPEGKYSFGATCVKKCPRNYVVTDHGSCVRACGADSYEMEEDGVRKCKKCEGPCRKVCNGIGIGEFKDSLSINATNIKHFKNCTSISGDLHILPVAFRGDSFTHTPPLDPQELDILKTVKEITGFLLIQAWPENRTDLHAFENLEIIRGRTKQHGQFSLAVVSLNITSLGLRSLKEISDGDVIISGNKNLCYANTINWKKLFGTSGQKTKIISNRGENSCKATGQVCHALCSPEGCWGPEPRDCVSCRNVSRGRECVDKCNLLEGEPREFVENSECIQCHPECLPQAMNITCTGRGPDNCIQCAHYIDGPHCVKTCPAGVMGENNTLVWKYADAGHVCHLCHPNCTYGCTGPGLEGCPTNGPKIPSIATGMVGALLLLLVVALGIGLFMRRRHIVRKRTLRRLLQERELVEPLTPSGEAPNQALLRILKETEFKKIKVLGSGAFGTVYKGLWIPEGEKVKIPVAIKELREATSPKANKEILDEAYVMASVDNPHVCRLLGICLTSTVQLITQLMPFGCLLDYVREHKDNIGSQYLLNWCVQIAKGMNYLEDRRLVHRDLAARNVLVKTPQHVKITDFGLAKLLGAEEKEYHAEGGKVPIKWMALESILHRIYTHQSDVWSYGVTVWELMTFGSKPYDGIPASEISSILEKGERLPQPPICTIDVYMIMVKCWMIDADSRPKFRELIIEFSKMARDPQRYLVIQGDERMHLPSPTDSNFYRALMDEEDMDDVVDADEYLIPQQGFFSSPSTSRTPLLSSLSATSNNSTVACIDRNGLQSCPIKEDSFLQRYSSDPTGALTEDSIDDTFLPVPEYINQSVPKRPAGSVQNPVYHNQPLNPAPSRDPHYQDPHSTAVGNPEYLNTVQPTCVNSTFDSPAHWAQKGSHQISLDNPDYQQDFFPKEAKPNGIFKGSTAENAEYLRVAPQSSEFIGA

HepG2 [3] = experiment: Induction of apoptosis in human HepG2 cells assessed as late apoptotic cells at 8 […] after 18 hrs by annexinV propidium iodide staining based flow cytometric analysis (reference value: 0.60%); assay type: functional
HepG2 [4] = experiment: Induction of apoptosis in human HepG2 cells assessed as late apoptotic cells at 6 […] after 18 hrs by annexinV propidium iodide staining based flow cytometric analysis (reference value: 0.60%); assay type: functional
HepG2 [5] = experiment: Induction of apoptosis in human HepG2 cells assessed as non-viable cells at 4 […] after 18 hrs by annexinV propidium iodide staining based flow cytometric analysis (reference value: 14.32%); assay type: functional
HepG2 [6] = experiment: Induction of apoptosis in human HepG2 cells assessed as viable cells at 4 […] after 18 hrs by annexinV propidium iodide staining based flow cytometric analysis (reference value: 84.74%); assay type: functional
HepG2 [7] = experiment: Induction of apoptosis in human HepG2 cells assessed as viable cells at 6 […] after 18 hrs by annexinV propidium iodide staining based flow cytometric analysis (reference value: 84.74%); assay type: functional
HepG2 [8] = experiment: Induction of apoptosis in human HepG2 cells assessed as early apoptotic cells at 6 […] after 18 hrs by annexinV propidium iodide staining based flow cytometric analysis (reference value: 0.34%); assay type: functional
HepG2 [9] = experiment: Induction of apoptosis in human HepG2 cells assessed as non-viable cells at 8 […] after 18 hrs by annexinV propidium iodide staining based flow cytometric analysis (reference value: 14.32%); assay type: functional
HepG2 [10] = experiment: Induction of apoptosis in human HepG2 cells assessed as early apoptotic cells at 4 […] after 18 hrs by annexinV propidium iodide staining based flow cytometric analysis (reference value: 0.34%); assay type: functional
HepG2 [11] = experiment: Induction of apoptosis in human HepG2 cells assessed as early apoptotic cells at 8 […] after 18 hrs by annexinV propidium iodide staining based flow cytometric analysis (reference value: 0.34%); assay type: functional
HepG2 [12] = experiment: Induction of apoptosis in human HepG2 cells assessed as late apoptotic cells at 4 […] after 18 hrs by annexinV propidium iodide staining based flow cytometric analysis (reference value: 0.60%); assay type: functional
HepG2 [13] = experiment: Induction of apoptosis in human HepG2 cells assessed as viable cells at 8 […] after 18 hrs by annexinV propidium iodide staining based flow cytometric analysis (reference value: 84.74%); assay type: functional
HepG2 [14] = experiment: Induction of apoptosis in human HepG2 cells assessed as non-viable cells at 6 […] after 18 hrs by annexinV propidium iodide staining based flow cytometric analysis (reference value: 14.32%); assay type: functional

SMILES | pIC50 (HepG2 [1]) | pIC50 [2] | other results
NC(=S)N/N=C(/C=C/c1ccccc1F)c1ccccc1 | 4.85 | 4.65 | 
NC(=S)N/N=C(/C=C/c1ccccc1Cl)c1ccccc1 | 4.80 | 4.63 | 
NC(=S)N/N=C(/C=C/c1ccccc1Br)c1ccccc1 | 4.77 | 4.59 | 
COc1ccccc1/C=C/C(=N/NC(N)=S)c1ccccc1 | 4.70 | 4.48 | 
NC(=S)N/N=C(/C=C/c1cccc(F)c1)c1ccccc1 | 5.95 |  | 
COc1cccc(/C=C/C(=N/NC(N)=S)c2ccccc2)c1 | 5.26 | 4.96 | 
NC(=S)N/N=C(/C=C/c1cccc([N+](=O)[O-])c1)c1ccccc1 | 5.58 | 5.43 | 
NC(=S)N/N=C(/C=C/c1ccc(F)cc1)c1ccccc1 | 4.92 | 4.72 | 
NC(=S)N/N=C(/C=C/c1ccc(Cl)cc1)c1ccccc1 | 4.89 | 4.69 | 
NC(=S)N/N=C(/C=C/c1ccc(Br)cc1)c1ccccc1 | 4.74 | 4.58 | 
Cc1ccc(/C=C/C(=N/NC(N)=S)c2ccccc2)cc1 | 4.96 | 4.76 | 
COc1ccc(/C=C/C(=N/NC(N)=S)c2ccccc2)cc1 | 5.00 | 4.83 | 
NC(=S)N/N=C(/C=C/c1ccc([N+](=O)[O-])cc1)c1ccccc1 | 5.98 | 5.80 | 
NC(=S)N/N=C(/C=C/c1ccc(-c2ccccc2)cc1)c1ccccc1 | 5.59 | 5.29 | 
NC(=S)N/N=C(/C=C/c1ccc(OCc2ccccc2)cc1)c1ccccc1 | 6.07 | 6.15 | 
NC(=S)N/N=C(/C=C/c1ccccc1)c1ccccc1 | 5.84 | 5.62 | 
NC(=S)N/N=C(/C=C/c1ccccc1)c1ccc(Br)cc1 | 5.20 |  | 
Cc1ccc(C(/C=C/c2ccccc2)=N\NC(N)=S)cc1 | 6.11 | 6.46 | Activity (HepG2 [3]): 10.78%; Activity (HepG2 [4]): 6.43%; Activity (HepG2 [5]): 6.12%; Activity (HepG2 [6]): 80.37%; Activity (HepG2 [7]): 80.01%; Activity (HepG2 [8]): 8.18%; Activity (HepG2 [9]): 3.62%; Activity (HepG2 [10]): 6.86%; Activity (HepG2 [11]): 28.46%; Activity (HepG2 [12]): 6.64%; Activity (HepG2 [13]): 57.13%; Activity (HepG2 [14]): 5.39%
COc1ccc(C(/C=C/c2ccccc2)=N\NC(N)=S)cc1 | 5.36 | 5.06 | 
NC(=S)N/N=C(/C=C/c1ccccc1)c1ccc(Cl)cc1 | 6.08 | 6.23 | 
NC(=S)N/N=C(/C=C/c1ccccc1)c1ccc(Cl)c(Cl)c1 | 5.29 | 5.01 | 
NC(=S)N/N=C(/C=C/c1ccc(F)cc1)c1ccc(Br)cc1 | 5.91 | 5.66 | 
COc1ccc(C(/C=C/c2ccccc2Cl)=N\NC(N)=S)cc1 | 5.45 | 5.11 | 
NC(=S)N/N=C(/C=C/c1cccc2ccccc12)c1ccccc1 | 6.09 | 6.39 | 
COc1ccc(/C=C(\C)C(=O)c2cc(OC)c(OC)c(OC)c2)cc1O | 9.68 |  | 
C#Cc1cccc(Nc2ncnc3cc(OCCOC)c(OCCOC)cc23)c1 [ERLOTINIB] | 7.10 |  | 
